ChEMBL document CHEMBL1149770, “Synthesis and antimicrobial studies of novel dichlorofluorophenyl containing aminotriazolothiadiazines” (2008)
In brackets after ≈: the same amount, converted by molar mass.

Key:
Streptococcus pyogenes [1] = assay: Antibacterial activity against Streptococcus pyogenes after 24 hrs by broth dilution technique; type: functional
Outline: (§1)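 MIC by broth dilution in nutrient broth with logarithmic serial twofold dilutions of compound. Inoculum approx. 5×10^5 c.f.u actively dividing bacteria. Incubated 24 h at 37 °C, growth monitored visually and spectrophotometrically. MIC taken as the lowest concentration (highest dilution) arresting growth. Ciprofloxacin reference.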

Staphylococcus aureus [2] = assay: Antibacterial activity against Staphylococcus aureus ATCC 25923 after 24 hrs by broth dilution technique; type: functional; conditions: ATCC 25923, 24 h; outline: as §1
[3] = system: Trichophyton mentagrophytes; assay: Antifungal activity against Trichophyton mentagrophytes assessed as inhibition zone diameter […] by agar dilution method; type: functional
Outline: (§2)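 Compounds in DMSO placed in punched wells on Sabouraud agar (peptone, glucose, agar, pH 5.7) lawned with saline spore suspension. Plates pre-dried 1 h at 37 °C. Controls in triplicate, incubation at 37 °C for 3-4 days, then inhibition zone diameter read in mm. Amphotericin B reference.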

Pseudomonas aeruginosa [4] = assay: Antibacterial activity against Pseudomonas aeruginosa ATCC 27853 assessed as inhibition zone diameter after 24 hrs […]; type: functional
Outline: (§3)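 Disc diffusion on nutrient agar. Inoculum 1-2 × 10^7 c.f.u/ml (0.5 McFarland) spread over the plate surface. Sterile 6.25 mm filter-paper discs soaked in a known concentration of compound. Solvent and growth controls included. Plates incubated inverted 24 h at 37 °C, then inhibition zone diameter measured in mm. Ciprofloxacin reference.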

[5] = system: Trichophyton mentagrophytes; assay: Antifungal activity against Trichophyton mentagrophytes after 48 hrs […]; type: functional
Candida albicans [6] = assay: Antifungal activity against Candida albicans assessed as inhibition zone diameter […] by agar dilution method; type: functional; outline: as §2
Aspergillus fumigatus [7] = assay: Antifungal activity against Aspergillus fumigatus after 48 hrs […]; type: functional
Candida albicans [8] = assay: Antifungal activity against Candida albicans after 48 hrs […]; type: functional
Staphylococcus aureus [9] = assay: Antibacterial activity against Staphylococcus aureus ATCC 25923 assessed as inhibition zone diameter after 24 hrs […]; type: functional; outline: as §3
Pseudomonas aeruginosa [10] = assay: Antibacterial activity against Pseudomonas aeruginosa ATCC 27853 after 24 hrs by broth dilution technique; type: functional; conditions: ATCC 27853, 24 h; outline: as §1
Klebsiella pneumoniae [11] = assay: Antibacterial activity against Klebsiella pneumoniae assessed as inhibition zone diameter after 24 hrs […]; type: functional; outline: as §3
Streptococcus pyogenes [12] = assay: Antibacterial activity against Streptococcus pyogenes assessed as inhibition zone diameter after 24 hrs by disc diffusion method
Talaromyces marneffei [13] = assay: Antifungal activity against Penicillium marneffei after 48 hrs […]; type: functional
Klebsiella pneumoniae [14] = assay: Antibacterial activity against Klebsiella pneumoniae after 24 hrs by broth dilution technique; type: functional; outline: as §1
Talaromyces marneffei [15] = assay: Antifungal activity against Penicillium marneffei assessed as inhibition zone diameter […] by agar dilution method; type: functional; outline: as §2
Escherichia coli = assay: Antibacterial activity against Escherichia coli ATCC 25922 after 24 hrs by broth dilution technique; type: functional; conditions: ATCC 25922, 24 h; outline: as §1
Aspergillus flavus [16] = assay: Antifungal activity against Aspergillus flavus after 48 hrs […]; type: functional
Aspergillus fumigatus [17] = assay: Antifungal activity against Aspergillus fumigatus assessed as inhibition zone diameter […] by agar dilution method; type: functional; outline: as §2
Aspergillus flavus [18] = assay: Antifungal activity against Aspergillus flavus assessed as inhibition zone diameter […] by agar dilution method; type: functional; outline: as §2

SMILES | MIC (Streptococcus pyogenes [1]) [µg/mL] | MIC (Staphylococcus aureus [2]) [µg/mL] | inhibition zone (IZ) [3] [mm] | inhibition zone (IZ) (Pseudomonas aeruginosa [4]) [mm] | MIC [5] [µg/mL] | inhibition zone (IZ) (Candida albicans [6]) [mm] | MIC (Aspergillus fumigatus [7]) [µg/mL] | MIC (Candida albicans [8]) [µg/mL] | inhibition zone (IZ) (Staphylococcus aureus [9]) [mm] | MIC (Pseudomonas aeruginosa [10]) [µg/mL] | inhibition zone (IZ) (Klebsiella pneumoniae [11]) [mm] | inhibition zone (IZ) (Streptococcus pyogenes [12]) [mm] | MIC (Talaromyces marneffei [13]) [µg/mL] | MIC (Klebsiella pneumoniae [14]) [µg/mL] | inhibition zone (IZ) (Talaromyces marneffei [15]) [mm] | MIC (Escherichia coli) [µg/mL] | MIC (Aspergillus flavus [16]) [µg/mL] | inhibition zone (IZ) (Aspergillus fumigatus [17]) [mm] | inhibition zone (IZ) (Aspergillus flavus [18]) [mm]
Cc1cc(C)c(NC2=Nn3c(nnc3-c3cc(F)c(Cl)cc3Cl)SC2)c(C)c1 | 12.5 (≈ 28.6 µM) | 6.25 (≈ 14.3 µM) | 14 | 16 | 12.5 (≈ 28.6 µM) | 13 | > 100 | 12.5 (≈ 28.6 µM) | 23 | 25 (≈ 57.3 µM) | 8 | 15 | 12.5 (≈ 28.6 µM) | 25 (≈ 57.3 µM) | 11 | 12.5 (≈ 28.6 µM) | > 100 | – | –
Cc1ccc(NC2=Nn3c(nnc3-c3cc(F)c(Cl)cc3Cl)SC2)c(C)c1 | 12.5 (≈ 29.6 µM) | > 100 | 12 | 18 | 12.5 (≈ 29.6 µM) | 8 | 25 (≈ 59.2 µM) | 25 (≈ 59.2 µM) | – | 12.5 (≈ 29.6 µM) | 14 | 11 | > 100 | 12.5 (≈ 29.6 µM) | – | 12.5 (≈ 29.6 µM) | 12.5 (≈ 29.6 µM) | 9 | 15
COc1ccc(NC(=O)CSc2nnc(-c3cc(F)c(Cl)cc3Cl)n2N)cc1 | 6.25 (≈ 14.1 µM) | 6.25 (≈ 14.1 µM) | – | 32 | > 100 | – | > 100 | > 100 | 24 | 6.25 (≈ 14.1 µM) | 21 | 23 | > 100 | 6.25 (≈ 14.1 µM) | – | 6.25 (≈ 14.1 µM) | > 100 | – | –
Fc1cc(-c2nnc3n2N=C(Nc2ccc(Cl)cc2Cl)CS3)c(Cl)cc1Cl | – | > 100 | 11 | – | 12.5 (≈ 27 µM) | 15 | 6.25 (≈ 13.5 µM) | 12.5 (≈ 27 µM) | – | > 100 | 17 | – | 12.5 (≈ 27 µM) | 12.5 (≈ 27 µM) | 12 | 12.5 (≈ 27 µM) | 25 (≈ 54 µM) | 19 | 8
Fc1ccc(NC2=Nn3c(nnc3-c3cc(F)c(Cl)cc3Cl)SC2)cc1 | 6.25 (≈ 15.2 µM) | 12.5 (≈ 30.3 µM) | 18 | 24 | 6.25 (≈ 15.2 µM) | 14 | 25 (≈ 60.6 µM) | 12.5 (≈ 30.3 µM) | 15 | 12.5 (≈ 30.3 µM) | 16 | 22 | 6.25 (≈ 15.2 µM) | 12.5 (≈ 30.3 µM) | 19 | 6.25 (≈ 15.2 µM) | > 100 | 6 | –
Fc1ccc(NC2=Nn3c(nnc3-c3cc(F)c(Cl)cc3Cl)SC2)cc1Cl | 6.25 (≈ 14 µM) | > 100 | 10 | 20 | 25 (≈ 56 µM) | – | > 100 | > 100 | – | 12.5 (≈ 28 µM) | 11 | 18 | 12.5 (≈ 28 µM) | 12.5 (≈ 28 µM) | 16 | 6.25 (≈ 14 µM) | > 100 | – | –
C[C@@H]1[C@H](O)[C@@H](C)/C=C/C=C/C=C/C=C/C=C/C=C/C=C/[C@H](O[C@@H]2O[C@H](C)[C@@H](O)[C@H](N)[C@@H]2O)C[C@@H]2O[C@](O)(C[C@@H](O)C[C@@H](O)[C@H](O)CC[C@@H](O)C[C@@H](O)CC(=O)O[C@H]1C)C[C@H](O)[C@H]2C(=O)O [AMPHOTERICIN B] | – | – | 19 | – | 6.25 (≈ 6.76 µM) | 20 | 6.25 (≈ 6.76 µM) | 6.25 (≈ 6.76 µM) | – | – | – | – | 6.25 (≈ 6.76 µM) | – | 23 | – | 6.25 (≈ 6.76 µM) | 22 | 25
O=C(O)c1cn(C2CC2)c2cc(N3CCNCC3)c(F)cc2c1=O [CIPROFLOXACIN] | 6.25 (≈ 18.9 µM) | – | – | 33 | – | – | – | – | 25 | – | 22 | 25 | – | 6.25 (≈ 18.9 µM) | – | – | – | – | –
